From PubChem BioAssay
Rows were chosen to be rich in hits. Some 29% of all compounds tested hit in one or more screens of this group.
CYP2C9 inhib: human CYP2C9 inhibition. P11712. CYP2C9 Supersomes, luciferin-H conversion, luminescence. inhibition, % at 5 µM. 96,000 tested, 20% active;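 active = blocking of liver enzyme CYP2C9 beyond about 50% at 5 µM, limit read from the data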
Target sequence (P11712 whole entry, looked up): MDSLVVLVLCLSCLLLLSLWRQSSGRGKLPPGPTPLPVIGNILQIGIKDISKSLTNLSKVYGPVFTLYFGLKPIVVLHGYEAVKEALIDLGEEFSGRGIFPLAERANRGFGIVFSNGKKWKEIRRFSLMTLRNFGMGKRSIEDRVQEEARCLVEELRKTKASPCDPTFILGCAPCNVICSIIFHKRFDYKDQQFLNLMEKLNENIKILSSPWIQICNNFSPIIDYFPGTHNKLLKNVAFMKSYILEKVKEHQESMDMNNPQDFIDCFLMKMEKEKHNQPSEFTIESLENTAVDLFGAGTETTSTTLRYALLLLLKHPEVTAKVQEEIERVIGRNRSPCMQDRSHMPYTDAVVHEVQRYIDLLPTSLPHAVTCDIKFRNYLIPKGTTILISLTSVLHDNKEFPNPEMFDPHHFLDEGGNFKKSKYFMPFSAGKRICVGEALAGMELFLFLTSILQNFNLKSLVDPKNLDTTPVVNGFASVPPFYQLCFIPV
Ecoli WT expand: growth inhibitors of E. coli BW25113 wild type; growth inhibition, % at 100 µM; OD600 absorbance; 98,000 tested, 0.15% active;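 active = growth inhibition above about 50% at one test dose, limit read from the data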;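 note: growth measured after 20 h incubation at 37 °C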
tolC growth inh: E. coli tolC mutant growth inhibition; AID 573; E. coli BW25113 tolC mutant growth, OD615; growth inhibition, % at 10 µM (by protocol); 65,000 tested, 2.2% active;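 active = growth inhibition at or above a cutoff equal to the mean over every tested compound plus 3 SD, cut at about 60% in these data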;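 note: growth measured after 20 h incubation at 37 °C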
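Test system: tolC-deleted E. coli BW25113 | Medium: LB with kanamycin 50 µg/mL | Compound dosing: Single concentration, 10 µM final per compound | Schedule: 37 °C, 20 h exposure | Measured by: OD at 615 nm | Evaluation: Percent growth inhibition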
CYP2C19 activ: activators of human cytochrome P450 2C19 | P33261 | recombinant CYP2C19, luciferin-H EGE luminescence; stronger effect = higher value; 0 = fully inhibited enzyme, 1 = untreated enzyme | activation factor at 5 µM | AID 1025 | 96,000 tested, under 10 active;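 active = activation factor of at least 2 at 5 µM in the primary screen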
CYP2C9 act: CYP2C9 (human) activation; recombinant CYP2C9, luciferin-H conversion, luminescence; stronger effect = higher value; factor 1 = untreated enzyme, 0 = blocked; activation factor at 5 µM; 96,000 tested, 1.4% active;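 active = activation factor of 2 or more for CYP2C9 at a 5 µM dose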
CYP2C19 inh: inhibitors of human CYP2C19. CYP2C19 Supersomes, luciferin-H EGE luminescence, 30 min. inhibition, % at 5 µM. 96,000 tested, 21% active. AID 778;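 active = CYP2C19 inhibition above a set limit at 5 µM in the primary screen, cut at about 50% in these data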
Large screens that a line does not name were inactive.

CCOC(=O)c1c(NC(=O)OC)sc(C(=O)N(CC)CC)c1C	CYP2C9 inhib 67, CYP2C19 inh 56
O=C(NC1CCCCC1)C(c1ccc2ncccc2c1)N(Cc1ccccc1)C(=O)c1ccc2c(c1)OCCO2 (stereo not drawn)	CYP2C9 inhib 67, CYP2C19 inh 80 (no result: tolC growth inh)
O=C(OCn1cncn1)c1ccc(Cl)cc1Cl	none
COc1ccc(C2C(C#N)=C(N)Oc3cc(C)n(Cc4ccco4)c(=O)c32)cc1 (stereo not drawn)	CYP2C9 inhib 68.3 (no result: tolC growth inh)
COc1ccc(C(c2c[nH]c3ccccc23)c2c[nH]c3ccccc23)cc1O	CYP2C9 inhib 100.3, CYP2C19 inh 94.6 (no result: tolC growth inh)
CCOC(=O)C1CCN(C(=O)CN(c2cc(OC)ccc2OC)S(=O)(=O)c2ccccc2)CC1	none
Cc1ccc(NC(=O)CSc2nnc(Cc3cccn3C)n2-c2ccc(F)cc2)c(C)c1	CYP2C9 inhib 68
C#CC(C)(CC)NC(=O)c1cc(OC)c(OC)c(OC)c1 (stereo not drawn)	none
CCOC(=O)C(C)Sc1nc(-c2ccc(OC)cc2)nc2c1c(=O)n(C)c(=O)n2C (stereo not drawn)	none (no result: Ecoli WT expand)
CC/C(=N\NC(=O)CSCc1ccccc1Br)c1ccc2c(c1)OCCO2	none (no result: tolC growth inh)
CCCCCCOc1ccc(-c2ccc(C#N)cn2)cc1	none (no result: tolC growth inh)
CCOC(=O)C1CN(S(=O)(=O)c2ccccc2)CCN1S(=O)(=O)c1ccccc1 (stereo not drawn)	CYP2C9 inhib 70, CYP2C19 inh 94 (no result: tolC growth inh)
CCOC(=O)CNC(=O)C(NC(=O)C1CCC(C)CC1)C(C)CC (stereo not drawn)	none
Cc1ccc(C)c2nc(N3CCCC3)c(C#N)cc12	none
Cn1c(SCC(N)=O)nnc1C1CCN(C(=O)NCc2ccccc2)CC1	none
COc1ccc(C2=NCC(CSc3nnc(-c4ccc5c(c4)OCO5)o3)S2)cc1 (stereo not drawn)	none
CC1(c2ccncc2)Nc2ccccc2-c2nc3ccccc3n21 (stereo not drawn)	CYP2C9 inhib 90, CYP2C19 inh 97
COc1ccccc1N1CCN(C(=O)c2ccoc2C)CC1	CYP2C19 inh 74
O=C(CN(CCc1ccccc1)C(=O)CNS(=O)(=O)c1ccc(F)cc1)NCC1CCCO1 (stereo not drawn)	none
O=C(CN1CCN(c2ccccc2)CC1)Nc1cccc(C(F)(F)F)c1	none
Cc1cccc(NC(=O)CCNS(=O)(=O)c2cccc3nsnc23)c1	CYP2C19 inh 66.7
CCOc1ccc(NS(=O)(=O)c2ccc(NS(=O)(=O)c3ccccc3)cc2)cc1	CYP2C9 inhib 95, CYP2C19 inh 55 (no result: tolC growth inh)
CC1(c2ccccc2)NC(=O)N(CCN2C(=O)c3ccccc3C2=O)C1=O (stereo not drawn)	CYP2C9 inhib 67, CYP2C19 inh 96
CCCCCn1c(=O)c(C(=O)OCC)c(O)c2ccccc21	none
COc1ccc(CN(C(=O)c2nsc(Cl)c2Cl)C(C(=O)NC2CCCCC2)c2ccc(OC)cc2)cc1 (stereo not drawn)	CYP2C9 inhib 58, CYP2C19 inh 51 (no result: tolC growth inh)
O=C(Nc1ccc(Cl)cc1)N1CCCN(Cc2ccccc2F)C1	none (no result: tolC growth inh)
CC(C)C(c1nnnn1Cc1ccco1)N1CCN(c2cccc(Cl)c2)CC1 (stereo not drawn)	CYP2C9 inhib 70, CYP2C19 inh 81
O=C(COc1ccc(/C=N/NS(=O)(=O)c2ccccc2)cc1)Nc1ccccc1	CYP2C9 inhib 68 (no result: tolC growth inh)
O=C1CC(N2CCN(Cc3ccc4c(c3)OCO4)CC2)C(=O)N1CCc1ccccc1 (stereo not drawn)	none
CC(C)CCOCC(=O)Nc1cccc(C(=O)O)c1	none
COc1ccc(CCNc2cc(=O)[nH]c(N)n2)cc1	none
O=S(=O)(NCCSc1ccc(Cl)cc1)c1ccc2c(c1)OCCO2	CYP2C9 inhib 63.2, tolC growth inh 100.0, CYP2C19 inh 85.7
Cc1nc(NC(=O)COC(=O)C(NC(=O)c2ccco2)C(C)C)c(Cl)cc1Cl (stereo not drawn)	CYP2C19 inh 95
CCN(CC)c1ccc(C(=O)OCc2cc(=O)oc3cc(O)ccc23)cc1	CYP2C9 act 2, CYP2C19 inh 94 (no result: tolC growth inh)
O=C1CSC(c2cn(-c3ccccc3)nc2-c2ccc3c(c2)OCCO3)N1CCN1CCOCC1 (stereo not drawn)	CYP2C9 inhib 78, CYP2C19 inh 81
O=C(NCCc1c[nH]c2ccccc12)c1c(Cl)nc2sccn12	none
COc1ccc(S(=O)(=O)N(C)CC(=O)N2CCC(C(N)=O)CC2)cc1Cl	CYP2C9 act 2
COc1ccc(CN2CCN(C(=O)CC(C)C)CC2)c2ccccc12	CYP2C19 inh 52
CCCCN(CCCC)S(=O)(=O)c1ccc(OC)c2ncccc12	CYP2C9 inhib 66
COc1cc(C(=O)OCC(=O)Nc2cc(C)on2)cc(OC)c1OC	none (no result: tolC growth inh)
Cc1ccc(Nc2nc(N)nc(CN3CCN(Cc4ccc5c(c4)OCO5)CC3)n2)cc1Cl	CYP2C9 inhib 74.3, CYP2C19 inh 59.8
CCCOc1ccc(N2C(=O)C3ON(c4ccccc4)C(c4ccc(O)c(OC)c4)C3C2=O)cc1 (stereo not drawn)	none
Cn1c(Cc2cccs2)n[nH]c1=S	none
O=C(c1c[nH]c(C(=O)C(Cl)(Cl)Cl)c1)c1ccccc1Cl	CYP2C9 inhib 72.5 (no result: tolC growth inh)
N#Cc1nc(COc2ccccc2Cl)oc1NCc1ccco1	none (no result: tolC growth inh)
O=C(NCc1ccccc1)c1ccc2nc(-c3ccco3)c(-c3ccco3)nc2c1	CYP2C9 inhib 77 (no result: tolC growth inh)
Cc1ccccc1NC(=O)C1Cc2ccccc2C(=O)O1 (stereo not drawn)	CYP2C19 inh 71.0
Nn1c(SCC(=O)N2CCOCC2)nnc1-c1ccco1	none (no result: tolC growth inh)
Cc1oc(-c2ccc(Cl)cc2)nc1CN1CCCC(C(=O)NCCCN2CCCC2=O)C1 (stereo not drawn)	none
CN(C)S(=O)(=O)N1CCN(S(=O)(=O)N(C)C)CC1	none
C/C(=N\S(=O)(=O)c1ccc(C)cc1)N1CCN(S(=O)(=O)c2ccccc2)C1C(C)C (stereo not drawn)	CYP2C9 act 2.4, CYP2C19 inh 78 (no result: tolC growth inh)
CNC(=O)C1CC(=O)N/C(=N/N=C(\C)c2cccs2)S1 (stereo not drawn)	none (no result: tolC growth inh)
COCCCNc1oc(-c2ccccc2F)nc1C#N	CYP2C9 inhib 58, CYP2C19 inh 66
Cc1ccc(NC(=O)N(C2=NCC(C)S2)c2ccccc2)cc1 (stereo not drawn)	none (no result: CYP2C9 inhib, Ecoli WT expand, CYP2C19 activ, CYP2C9 act, CYP2C19 inh)
COc1ccc(NC(=O)CSc2nnc(-c3ccccc3Cl)n2Cc2ccco2)c(OC)c1	CYP2C9 inhib 51, CYP2C19 inh 55
Cc1c(CNC(=O)c2nn3c(c2Cl)NC(c2ccccc2)CC3C(F)(F)F)cnn1C (stereo not drawn)	none
O=C(Nc1cccc(F)c1)c1ccc(S(=O)(=O)NCC2CCCO2)cc1 (stereo not drawn)	CYP2C9 inhib 56.0
COc1ccc(C)cc1NC(=O)CSc1nnc(COc2ccc(Cl)cc2)n1Cc1ccco1	none
CCn1c(SCc2nc3ccccc3[nH]2)nnc1-c1cccs1	CYP2C19 inh 99
O=C1CC(c2ccccc2)C(C(=O)Nc2ccccc2F)N1 (stereo not drawn)	none (no result: CYP2C9 inhib, Ecoli WT expand, CYP2C19 activ, CYP2C9 act, CYP2C19 inh)
O=C(NCC1(c2ccccc2)CCOCC1)c1ccc(Br)o1	CYP2C19 inh 72.5
COc1ccccc1CNC(=O)C(NS(=O)(=O)c1ccc2c(c1)oc(=O)n2C)C(C)C (stereo not drawn)	none (no result: tolC growth inh)
Cc1csc(-c2cnn(-c3ccccc3)c2NC(=O)c2cccc(F)c2)n1	none (no result: tolC growth inh)
